Assay results reported in ChEMBL document CHEMBL1806360, “Synthesis and biological evaluation of conformationally flexible as well as restricted dimers of monastrol and related dihydropyrimidones” (Eur J Med Chem, 2011).
In brackets after ≈: the same amount, converted by molar mass.

test system: HT-29; assay: Cytotoxicity against human HT-29 cells after 48 hrs by MTT assay; format: functional, cell-based; details: HT-29, 48 h

Row | Compound | IC50
1 | CCOC(=O)C1=C(C)NC(=S)NC1c1cccc(OCCCCOc2cccc(C3NC(=S)NC(C)=C3C(=O)OCC)c2)c1 (stereo unspecified) | > 200 µg/mL
2 | CCOC(=O)C1=C(C)NC(=S)NC1c1cccc(OCCCCCOc2cccc(C3NC(=S)NC(C)=C3C(=O)OCC)c2)c1 (stereo unspecified) | > 200 µg/mL
3 | COC(=O)[C@@H]1CCCN1C(=O)C1=C(C)NC(=S)NC1c1ccc(OCCCOc2ccc(C3NC(=S)NC(C)=C3C(=O)N3CCC[C@H]3C(=O)OC)cc2OC)c(OC)c1 (stereo partly specified) | > 200 µg/mL
4 | CCOC(=O)C1=C(C)NC(=S)NC1c1ccc(OC/C=C/COc2ccc(C3NC(=S)NC(C)=C3C(=O)OCC)cc2OC)c(OC)c1 (stereo unspecified) | > 200 µg/mL
5 | COC(=O)[C@@H]1CCCN1C(=O)C1=C(C)NC(=S)NC1c1cccc(OCCCCCOc2cccc(C3NC(=S)NC(C)=C3C(=O)N3CCC[C@H]3C(=O)OC)c2)c1 (stereo partly specified) | > 200 µg/mL

test system: A549; assay: Cytotoxicity against human A549 cells after 48 hrs by MTT assay; format: functional, cell-based; details: A549, 48 h
How it was run: (§1)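 MTT assay. Medium with 10% FBS and 2 mM L-glutamine was DMEM for A431 and Colo-205, RPMI for A549, and MEM for MCF-7. Cultures were preincubated 24 h at 37 °C, 5% CO2. 1 × 10⁴ cells (trypan blue count) were exposed to 200, 100, 50, 25 and 10 concentration levels for 48 h at 37 °C. MTT was added for 4 h, formazan dissolved in DMSO, and A570 read. IC50 was curve-fitted from viability versus untreated cells, three experiments.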

Row | Compound | IC50
6 | CCOC(=O)C1=C(C)NC(=S)NC1c1cccc(OCCCCOc2cccc(C3NC(=S)NC(C)=C3C(=O)OCC)c2)c1 (stereo unspecified) | > 200 µg/mL
7 | CCOC(=O)C1=C(C)NC(=S)NC1c1cccc(OCCCCCOc2cccc(C3NC(=S)NC(C)=C3C(=O)OCC)c2)c1 (stereo unspecified) | > 200 µg/mL
8 | COC(=O)[C@@H]1CCCN1C(=O)C1=C(C)NC(=S)NC1c1ccc(OCCCOc2ccc(C3NC(=S)NC(C)=C3C(=O)N3CCC[C@H]3C(=O)OC)cc2OC)c(OC)c1 (stereo partly specified) | 180 µg/mL (≈ 212 µM)
9 | CCOC(=O)C1=C(C)NC(=S)NC1c1ccc(OC/C=C/COc2ccc(C3NC(=S)NC(C)=C3C(=O)OCC)cc2OC)c(OC)c1 (stereo unspecified) | 165 µg/mL (≈ 237 µM)
10 | COC(=O)[C@@H]1CCCN1C(=O)C1=C(C)NC(=S)NC1c1cccc(OCCCCCOc2cccc(C3NC(=S)NC(C)=C3C(=O)N3CCC[C@H]3C(=O)OC)c2)c1 (stereo partly specified) | 184 µg/mL (≈ 225 µM)

test system: A-431; assay: Cytotoxicity against human A431 cells after 48 hrs by MTT assay; format: functional, cell-based; details: A-431, 48 h; how it was run: as §1

Row | Compound | IC50
11 | CCOC(=O)C1=C(C)NC(=S)NC1c1cccc(OCCCCOc2cccc(C3NC(=S)NC(C)=C3C(=O)OCC)c2)c1 (stereo unspecified) | > 200 µg/mL
12 | CCOC(=O)C1=C(C)NC(=S)NC1c1cccc(OCCCCCOc2cccc(C3NC(=S)NC(C)=C3C(=O)OCC)c2)c1 (stereo unspecified) | 74 µg/mL (≈ 113 µM)
13 | COC(=O)[C@@H]1CCCN1C(=O)C1=C(C)NC(=S)NC1c1ccc(OCCCOc2ccc(C3NC(=S)NC(C)=C3C(=O)N3CCC[C@H]3C(=O)OC)cc2OC)c(OC)c1 (stereo partly specified) | 165 µg/mL (≈ 194 µM)
14 | CCOC(=O)C1=C(C)NC(=S)NC1c1ccc(OC/C=C/COc2ccc(C3NC(=S)NC(C)=C3C(=O)OCC)cc2OC)c(OC)c1 (stereo unspecified) | 185 µg/mL (≈ 265 µM)
15 | COC(=O)[C@@H]1CCCN1C(=O)C1=C(C)NC(=S)NC1c1cccc(OCCCCCOc2cccc(C3NC(=S)NC(C)=C3C(=O)N3CCC[C@H]3C(=O)OC)c2)c1 (stereo partly specified) | 159 µg/mL (≈ 194 µM)

test system: MCF7; assay: Cytotoxicity against human MCF7 cells after 48 hrs by MTT assay; format: functional, cell-based; details: MCF7, 48 h; how it was run: as §1

Row | Compound | IC50
16 | CCOC(=O)C1=C(C)NC(=S)NC1c1cccc(OCCCCOc2cccc(C3NC(=S)NC(C)=C3C(=O)OCC)c2)c1 (stereo unspecified) | 186 µg/mL (≈ 291 µM)
17 | CCOC(=O)C1=C(C)NC(=S)NC1c1cccc(OCCCCCOc2cccc(C3NC(=S)NC(C)=C3C(=O)OCC)c2)c1 (stereo unspecified) | 178 µg/mL (≈ 273 µM)
18 | COC(=O)[C@@H]1CCCN1C(=O)C1=C(C)NC(=S)NC1c1ccc(OCCCOc2ccc(C3NC(=S)NC(C)=C3C(=O)N3CCC[C@H]3C(=O)OC)cc2OC)c(OC)c1 (stereo partly specified) | 140 µg/mL (≈ 165 µM)
19 | CCOC(=O)C1=C(C)NC(=S)NC1c1ccc(OC/C=C/COc2ccc(C3NC(=S)NC(C)=C3C(=O)OCC)cc2OC)c(OC)c1 (stereo unspecified) | 35 µg/mL (≈ 50.2 µM)
20 | COC(=O)[C@@H]1CCCN1C(=O)C1=C(C)NC(=S)NC1c1cccc(OCCCCCOc2cccc(C3NC(=S)NC(C)=C3C(=O)N3CCC[C@H]3C(=O)OC)c2)c1 (stereo partly specified) | 34 µg/mL (≈ 41.5 µM)

test system: COLO 205; assay: Cytotoxicity against human COLO205 cells after 48 hrs by MTT assay; format: functional, cell-based; details: COLO 205, 48 h; how it was run: as §1

Row | Compound | IC50
21 | CCOC(=O)C1=C(C)NC(=S)NC1c1cccc(OCCCCOc2cccc(C3NC(=S)NC(C)=C3C(=O)OCC)c2)c1 (stereo unspecified) | > 200 µg/mL
22 | CCOC(=O)C1=C(C)NC(=S)NC1c1cccc(OCCCCCOc2cccc(C3NC(=S)NC(C)=C3C(=O)OCC)c2)c1 (stereo unspecified) | 190 µg/mL (≈ 291 µM)
23 | COC(=O)[C@@H]1CCCN1C(=O)C1=C(C)NC(=S)NC1c1ccc(OCCCOc2ccc(C3NC(=S)NC(C)=C3C(=O)N3CCC[C@H]3C(=O)OC)cc2OC)c(OC)c1 (stereo partly specified) | 92 µg/mL (≈ 108 µM)
24 | CCOC(=O)C1=C(C)NC(=S)NC1c1ccc(OC/C=C/COc2ccc(C3NC(=S)NC(C)=C3C(=O)OCC)cc2OC)c(OC)c1 (stereo unspecified) | 90 µg/mL (≈ 129 µM)
25 | COC(=O)[C@@H]1CCCN1C(=O)C1=C(C)NC(=S)NC1c1cccc(OCCCCCOc2cccc(C3NC(=S)NC(C)=C3C(=O)N3CCC[C@H]3C(=O)OC)c2)c1 (stereo partly specified) | 71 µg/mL (≈ 86.7 µM)

test system: Nucleic Acid; assay: Binding affinity to calf thymus DNA assessed as change in melting temperature at compound to DNA ratio of 1:5 after 18 hrs at pH 7; format: nucleic-acid assay; details: Bos taurus
How it was run: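 Thermal melting of calf thymus DNA in 10 mM sodium phosphate with 1 mM Na2EDTA, pH 7.00. Compound was added from DMSO stock at a fixed 1:5 compound:DNA molar ratio. The mix was incubated 18 h at 37 °C, then A260 was monitored while heating at 1 °C/min over 40–90 °C. ΔTm is relative to DNA alone.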

Row | Compound | ΔTm
26 | CCOC(=O)C1=C(C)NC(=S)NC1c1ccc(OC/C=C/COc2ccc(C3NC(=S)NC(C)=C3C(=O)OCC)cc2OC)c(OC)c1 (stereo unspecified) | 3.2 °C
